This passage reports inhibition, CL and Activity results from ChEMBL document CHEMBL4196230, “Design, Synthesis, and Blood-Brain Barrier Transport Study of Pyrilamine Derivatives as Histone Deacetylase Inhibitors” (ACS Med Chem Lett, 2018).

The source made the active and inactive calls. The calls are words filed in the database; no cut-off is given here.

The target in series [1] is T1, Protein deacetylase HDAC6 (Mus musculus) (UniProt Q9Z2V5).
T1 sequence (whole entry): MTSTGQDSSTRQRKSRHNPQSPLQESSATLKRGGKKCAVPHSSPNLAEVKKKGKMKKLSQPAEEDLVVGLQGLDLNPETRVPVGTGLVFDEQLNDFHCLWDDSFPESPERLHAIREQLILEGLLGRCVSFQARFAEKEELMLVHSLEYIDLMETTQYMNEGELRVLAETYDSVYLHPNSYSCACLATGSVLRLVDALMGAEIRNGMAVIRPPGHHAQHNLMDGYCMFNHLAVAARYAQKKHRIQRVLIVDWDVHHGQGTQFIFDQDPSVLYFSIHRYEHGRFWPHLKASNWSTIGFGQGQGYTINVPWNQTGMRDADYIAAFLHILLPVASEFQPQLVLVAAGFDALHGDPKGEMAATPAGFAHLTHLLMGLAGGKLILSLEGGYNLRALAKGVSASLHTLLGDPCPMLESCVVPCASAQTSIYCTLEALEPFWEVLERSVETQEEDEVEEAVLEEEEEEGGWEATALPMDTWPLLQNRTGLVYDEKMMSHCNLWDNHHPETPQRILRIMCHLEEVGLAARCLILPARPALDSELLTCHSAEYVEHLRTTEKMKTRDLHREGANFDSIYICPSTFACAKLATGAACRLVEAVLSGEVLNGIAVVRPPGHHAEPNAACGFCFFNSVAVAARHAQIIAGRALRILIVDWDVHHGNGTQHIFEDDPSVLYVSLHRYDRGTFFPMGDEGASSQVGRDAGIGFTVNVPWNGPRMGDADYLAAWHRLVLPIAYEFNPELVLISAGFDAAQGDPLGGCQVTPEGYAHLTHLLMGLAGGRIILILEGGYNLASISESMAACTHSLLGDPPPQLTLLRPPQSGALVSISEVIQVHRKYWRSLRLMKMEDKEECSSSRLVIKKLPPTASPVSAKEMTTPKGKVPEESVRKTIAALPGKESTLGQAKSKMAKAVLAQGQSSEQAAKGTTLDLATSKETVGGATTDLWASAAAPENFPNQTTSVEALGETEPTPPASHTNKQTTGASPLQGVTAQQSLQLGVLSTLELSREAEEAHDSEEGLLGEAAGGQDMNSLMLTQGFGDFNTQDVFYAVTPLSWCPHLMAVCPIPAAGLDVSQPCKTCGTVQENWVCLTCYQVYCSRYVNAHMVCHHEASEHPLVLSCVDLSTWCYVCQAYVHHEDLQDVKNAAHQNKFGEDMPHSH
Description: Inhibition of mouse HDAC6 expressed in 293T cells at 100 uM using Ac-KGLGK(Ac)-MCA as substrate measured after 30 mins by fluorescence assay relative to control.

A short description of series [2]: Substrate activity at PYSOCA in human CMEC/D3 cells assessed as transporter-mediated drug uptake clearance assessed per mg protein at 37degC. Format: ADME, cell-based. The method in brief:
(§1)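 Uptake by hCMEC/D3 cells followed over time at 37 °C or 4 °C. Clearance was calculated from the initial linear slope, expressed per mg protein. Mean ± S.E., n = 4.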

Series [3] can be described thus: Substrate activity at PYSOCA in human CMEC/D3 cells assessed as transporter-mediated drug uptake clearance assessed per mg protein at 4degC measured after 30 mins. The following applies: 0.5 h. In kind it is ADME, cell-based. The method in brief: as §1
A short description of series [4]: Substrate activity at PYSOCA in human CMEC/D3 cells assessed as transporter-mediated drug uptake measured for 2 mins at 37degC in presence of pyrilamine. In kind it is ADME, cell-based.
The nature of series [5]: Substrate activity at PYSOCA in human CMEC/D3 cells assessed as transporter-mediated drug uptake measured for 2 mins at 37degC in presence of diphenhydramine. In kind it is ADME, cell-based. The method in brief: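 Uptake by hCMEC/D3 cells was measured at various substrate concentrations, at 37 °C for 2 min, with or without diphenhydramine (100 µM). Data were analysed by Michaelis-Menten and Lineweaver-Burk plots using nonlinear least-squares regression (Eqs. 1 and 2). Mean ± S.E., n = 4.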

Series [6] is described as follows: Substrate activity at PYSOCA in human CMEC/D3 cells assessed as transporter-mediated drug uptake measured for 2 mins at 37degC in presence of memantine. Format: ADME, cell-based.
The nature of series [7]: Substrate activity at PYSOCA in human CMEC/D3 cells assessed as transporter-mediated drug uptake measured for 2 mins at 37degC in presence of tramadol. Format: ADME, cell-based.
The nature of series [8]: Substrate activity at PYSOCA in human CMEC/D3 cells assessed as transporter-mediated drug uptake measured for 2 mins at 37degC in presence of clonidine. In kind it is ADME, cell-based.
The nature of series [9]: Substrate activity at PYSOCA in human CMEC/D3 cells assessed as transporter-mediated drug uptake measured for 2 mins at 37degC in presence of varenicline. Format: ADME, cell-based.
The nature of series [10]: Substrate activity at PYSOCA in human CMEC/D3 cells assessed as transporter-mediated drug uptake measured for 2 mins at 37degC in presence of TEA. In kind it is ADME, cell-based.
Series [11] in a line: Substrate activity at PYSOCA in human CMEC/D3 cells assessed as transporter-mediated drug uptake measured for 2 mins at 37degC in presence of MPP+. Format: ADME, cell-based.
Series [12] can be described thus: Substrate activity at PYSOCA in human CMEC/D3 cells assessed as transporter-mediated drug uptake measured for 2 mins at 37degC in presence of decynium-22. Format: ADME, cell-based.
Series [13] is described as follows: Substrate activity at PYSOCA in human CMEC/D3 cells assessed as transporter-mediated drug uptake measured for 2 mins at 37degC in presence of L-carnitine. Format: ADME, cell-based.
Series [14] is described as follows: Substrate activity at PYSOCA in human CMEC/D3 cells assessed as transporter-mediated drug uptake measured for 2 mins at 37degC in presence of choline. In kind it is ADME, cell-based.
Series [15] has as its target Histone deacetylase (Homo sapiens) (UniProt Q13547+O15379+Q9UBN7+Q92769+Q9UQL6+Q8WUI4+Q9BY41+Q96DB2+P56524+Q9UKV0+Q969S8). The following applies: at 10 µM.

For the compound `COc1ccc(CN(CCN(C)C)c2ccc(C(=O)Nc3cc(Br)ccc3N)cn2)cc1`, the inhibition (as a rule, the share of the control response that was lost under treatment) in [1] was found to be 21%.
Still for that read-out and setting: for `COc1ccc(CN(CCN(C)C)c2ccc(C(=O)Nc3cc(I)ccc3N)cn2)cc1` the value was 16%; for `COc1ccc(CN(CCN(C)C)c2ccc(C(=O)Nc3cc(Cl)ccc3N)cn2)cc1`, 7%.
Same read-out and setting: for `CC(/C=C/C(=O)NO)=C\[C@@H](C)C(=O)c1ccc(N(C)C)cc1` the value was 98%.
As for `CC(=O)Nc1ccc(C(=O)Nc2ccccc2N)cc1` [TACEDINALINE], the inhibition in series [1] worked out at 18%. Further, the CL in [2] stood at 1.26 µL/min. For the same compound, the result in series [3], in series [4], in series [5], in series [6], in series [7] and in [8] was Active. Besides, the result in series [9], in series [10], in [11], in [12], in series [13] and in series [14] was Active. In addition, in series [15], the inhibition entry is “Active”.
As to `COc1ccc(CN(CCN(C)C)c2ccc(C(=O)Nc3cc(-c4ccco4)ccc3N)cn2)cc1`, the inhibition in [1] is 15%.
Same read-out and setting: for `COc1ccc(CN(CCN(C)C)c2ccc(C(=O)Nc3cc(-c4ccccc4)ccc3N)cn2)cc1` the value was 14%.
Still for that read-out and setting: the value for `COc1ccc(CN(CCN(C)C)c2ccc(C(=O)Nc3cc(-c4cccs4)ccc3N)cn2)cc1` was 15%.
